# Activity calls are given as the source filed them. The rule behind the calls is not given here.
# System: Pseudomonas aeruginosa
# Experiment: Antibacterial activity against Pseudomonas aeruginosa ATCC 27853 measured after 18 hrs by CLSI broth dilution method
# Assay type: functional
# Conditions: ATCC 27853, 18 h
# Outline: (§1)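 Broth MIC in Mueller-Hinton II broth following CLSI, compounds dissolved in DMSO. Strains subcultured twice on tryptic soy agar before testing. Growth read after 35 °C, 18 h.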
row,Structure (SMILES),MIC [µg/mL]
1,C[Si]1(C)OB(O)c2c(F)c(F)c(F)c(F)c21,> 400

# System: Pichia kudriavzevii
# Experiment: Antifungal activity against Candida krusei ATCC 6258 assessed as diameter of zone inhibition incubated for 24 hrs by CLSI disc diffusion method
# Assay type: functional
# Conditions: not given
# Outline: (§2)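 Yeast disc diffusion on Mueller-Hinton agar supplemented with 2% glucose and 0.5 mg/L methylene blue. Compounds in DMSO. Yeasts subcultured on Sabouraud dextrose agar before testing. Zones read after 35 °C, 24 h.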
row,Structure (SMILES),diameter of the inhibition zone (DIZ) [mm]
1,C[Si]1(C)OB(O)c2c(F)c(F)c(F)c(F)c21,13

# System: Enterococcus faecalis
# Experiment: Antibacterial activity against Enterococcus faecalis ATCC 29212 assessed as diameter of zone inhibition measured after 18 hrs by CLSI disc diffusion method
# Assay type: functional
# Conditions: not given
# Outline: (§3)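 Disc diffusion on Mueller-Hinton II agar. Compounds dissolved in DMSO. Strains stored at -80 °C and subcultured twice on tryptic soy agar before testing. Inhibition zones read after 35 °C, 18 h.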
row,Structure (SMILES),diameter of the inhibition zone (DIZ) [mm]
1,C[Si]1(C)OB(O)c2c(F)c(F)c(F)c(F)c21,11

# System: Proteus mirabilis
# Experiment: Antibacterial activity against Proteus mirabilis ATCC 12453 assessed as diameter of zone inhibition measured after 18 hrs by CLSI disc diffusion method
# Assay type: functional
# Conditions: not given
# Outline: as §3
row,Structure (SMILES),diameter of the inhibition zone (DIZ) [mm]
1,C[Si]1(C)OB(O)c2c(F)c(F)c(F)c(F)c21,11

# System: Escherichia coli
# Experiment: Antibacterial activity against Escherichia coli ATCC 25922 assessed as diameter of zone inhibition measured after 18 hrs by CLSI disc diffusion method
# Assay type: functional
# Conditions: not given
# Outline: as §3
row,Structure (SMILES),diameter of the inhibition zone (DIZ) [mm]
1,C[Si]1(C)OB(O)c2c(F)c(F)c(F)c(F)c21,18

# System: Staphylococcus epidermidis
# Experiment: Antibacterial activity against Staphylococcus epidermidis ATCC 12228 assessed as diameter of zone inhibition measured after 18 hrs by CLSI disc diffusion method
# Assay type: functional
# Conditions: not given
# Outline: as §3
row,Structure (SMILES),diameter of the inhibition zone (DIZ) [mm]
1,C[Si]1(C)OB(O)c2c(F)c(F)c(F)c(F)c21,17

# System: Enterobacter cloacae
# Experiment: Antibacterial activity against Enterobacter cloacae DSM 6234 measured after 18 hrs by CLSI broth dilution method
# Assay type: functional
# Conditions: DSM 6234, 18 h
# Outline: as §1
row,Structure (SMILES),MIC [µg/mL]
1,C[Si]1(C)OB(O)c2c(F)c(F)c(F)c(F)c21,> 400

# System: Bordetella bronchiseptica
# Experiment: Antibacterial activity against Bordetella bronchiseptica ATCC 4617 assessed as diameter of zone inhibition measured after 18 hrs by CLSI disc diffusion method
# Assay type: functional
# Conditions: not given
# Outline: as §3
row,Structure (SMILES),diameter of the inhibition zone (DIZ) [mm]
1,C[Si]1(C)OB(O)c2c(F)c(F)c(F)c(F)c21,15

# System: Stenotrophomonas maltophilia
# Experiment: Antibacterial activity against Stenotrophomonas maltophilia ATCC 13637 assessed as fold reduction of MIC in presence of efflux pump inhibitor PAbetaN incubated for 18 hrs by broth microdilution method
# Assay type: functional
# Conditions: not given
# Outline: (§4)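 MICs determined with and without PAβN at 50 mg/L in Mueller-Hinton broth containing 1 mM MgSO₄. 2-fold serial dilutions per CLSI. Fold change taken from the paired MICs after 35 °C, 18 h.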
row,Structure (SMILES),fold change (FC)
1,C[Si]1(C)OB(O)c2c(F)c(F)c(F)c(F)c21,16

# System: Klebsiella pneumoniae
# Experiment: Antibacterial activity against Klebsiella pneumoniae ATCC 13883 measured after 18 hrs by CLSI broth dilution method
# Assay type: functional
# Conditions: ATCC 13883, 18 h
# Outline: as §1
row,Structure (SMILES),MIC [µg/mL]
1,C[Si]1(C)OB(O)c2c(F)c(F)c(F)c(F)c21,> 400

# System: not listed separately
# Experiment: Dissociation constant, pKa1 of compound in 0.1 M NaOH by potentiometric analysis
# Assay type: physicochemical
# Conditions: not given
row,Structure (SMILES),pKa
1,C[Si]1(C)OB(O)c2c(F)c(F)c(F)c(F)c21,4.7

# System: Escherichia coli
# Experiment: Antibacterial activity against Escherichia coli ATCC 25922 assessed as fold reduction of MIC in presence of efflux pump inhibitor PAbetaN incubated for 18 hrs by CLSI broth microdilution method
# Assay type: functional
# Conditions: not given
# Outline: as §4
row,Structure (SMILES),fold change (FC)
1,C[Si]1(C)OB(O)c2c(F)c(F)c(F)c(F)c21,32

# System: Enterococcus faecalis
# Experiment: Antibacterial activity against Enterococcus faecalis ATCC 29212 measured after 18 hrs by CLSI broth dilution method
# Assay type: functional
# Conditions: ATCC 29212, 18 h
# Outline: as §1
row,Structure (SMILES),MIC [µg/mL]
1,C[Si]1(C)OB(O)c2c(F)c(F)c(F)c(F)c21,200

# System: Klebsiella pneumoniae
# Experiment: Antibacterial activity against Klebsiella pneumoniae ATCC 13883 assessed as fold reduction of MIC in presence of efflux pump inhibitor PAbetaN incubated for 18 hrs by broth microdilution method
# Assay type: functional
# Conditions: not given
# Outline: as §4
row,Structure (SMILES),fold change (FC)
1,C[Si]1(C)OB(O)c2c(F)c(F)c(F)c(F)c21,16

# System: Meyerozyma guilliermondii
# Experiment: Antifungal activity against Candida guilliermondii IBA 155 assessed as decrease in fungal cell growth at 0.78 to 12.5 mg/L incubated for 24 hrs by CLSI broth dilution method
# Assay type: functional
# Conditions: IBA 155, 24 h
# Outline: (§5)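 Yeast broth dilution in RPMI 1640 with 2% glucose, compounds in DMSO. Yeasts pre-grown on Sabouraud dextrose agar. Growth read after 35 °C, 24 h.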
row,Structure (SMILES),MIC [µg/mL]
1,C[Si]1(C)OB(O)c2c(F)c(F)c(F)c(F)c21,50

# System: Burkholderia cepacia
# Experiment: Antibacterial activity against Burkholderia cepacia ATCC 25416 measured after 18 hrs by CLSI broth dilution method
# Assay type: functional
# Conditions: ATCC 25416, 18 h
# Outline: as §1
row,Structure (SMILES),MIC [µg/mL]
1,C[Si]1(C)OB(O)c2c(F)c(F)c(F)c(F)c21,> 400

# System: Acinetobacter baumannii
# Experiment: Antibacterial activity against Acinetobacter baumannii ATCC 19606 measured after 18 hrs by CLSI broth dilution method
# Assay type: functional
# Conditions: ATCC 19606, 18 h
# Outline: as §1
row,Structure (SMILES),MIC [µg/mL]
1,C[Si]1(C)OB(O)c2c(F)c(F)c(F)c(F)c21,400

# System: Stenotrophomonas maltophilia
# Experiment: Antibacterial activity against Stenotrophomonas maltophilia ATCC 13637 measured after 18 hrs by CLSI broth dilution method
# Assay type: functional
# Conditions: ATCC 13637, 18 h
# Outline: as §1
row,Structure (SMILES),MIC [µg/mL]
1,C[Si]1(C)OB(O)c2c(F)c(F)c(F)c(F)c21,400

# System: Proteus mirabilis
# Experiment: Antibacterial activity against Proteus mirabilis ATCC 12453 measured after 18 hrs by CLSI broth dilution method
# Assay type: functional
# Conditions: ATCC 12453, 18 h
# Outline: as §1
row,Structure (SMILES),MIC [µg/mL]
1,C[Si]1(C)OB(O)c2c(F)c(F)c(F)c(F)c21,400

# System: Candida parapsilosis
# Experiment: Antifungal activity against Candida parapsilosis ATCC 22019 assessed as decrease in fungal cell growth at 0.78 to 12.5 mg/L incubated for 24 hrs by CLSI broth dilution method
# Assay type: functional
# Conditions: Lodderomyces parapsilosis, ATCC 22019, 24 h
# Outline: as §5
row,Structure (SMILES),MIC [µg/mL]
1,C[Si]1(C)OB(O)c2c(F)c(F)c(F)c(F)c21,50

# System: Candida parapsilosis
# Experiment: Antifungal activity against Candida parapsilosis ATCC 22019 assessed as diameter of zone inhibition incubated for 24 hrs by CLSI disc diffusion method
# Assay type: functional
# Conditions: not given
# Outline: as §2
row,Structure (SMILES),diameter of the inhibition zone (DIZ) [mm]
1,C[Si]1(C)OB(O)c2c(F)c(F)c(F)c(F)c21,21

# System: Enterococcus faecium
# Experiment: Antibacterial activity against Enterococcus faecium ATCC 6057 measured after 18 hrs by CLSI broth dilution method
# Assay type: functional
# Conditions: ATCC 6057, 18 h
# Outline: as §1
row,Structure (SMILES),MIC [µg/mL]
1,C[Si]1(C)OB(O)c2c(F)c(F)c(F)c(F)c21,200

# System: Klebsiella pneumoniae
# Conditions: ATCC 13883
row,Structure (SMILES),DIZ
1,C[Si]1(C)OB(O)c2c(F)c(F)c(F)c(F)c21,inactive

# System: Candida tropicalis
# Experiment: Antifungal activity against Candida tropicalis IBA 171 assessed as diameter of zone inhibition incubated for 24 hrs by CLSI disc diffusion method
# Assay type: functional
# Conditions: not given
# Outline: as §2
row,Structure (SMILES),diameter of the inhibition zone (DIZ) [mm]
1,C[Si]1(C)OB(O)c2c(F)c(F)c(F)c(F)c21,13

# System: Staphylococcus aureus
# Experiment: Antibacterial activity against Staphylococcus aureus ATCC 6538P assessed as diameter of zone inhibition measured after 18 hrs by CLSI disc diffusion method
# Assay type: functional
# Conditions: not given
# Outline: as §3
row,Structure (SMILES),diameter of the inhibition zone (DIZ) [mm]
1,C[Si]1(C)OB(O)c2c(F)c(F)c(F)c(F)c21,17

# System: Meyerozyma guilliermondii
# Experiment: Antifungal activity against Candida guilliermondii IBA 155 assessed as diameter of zone inhibition incubated for 24 hrs by CLSI disc diffusion method
# Assay type: functional
# Conditions: not given
# Outline: as §2
row,Structure (SMILES),diameter of the inhibition zone (DIZ) [mm]
1,C[Si]1(C)OB(O)c2c(F)c(F)c(F)c(F)c21,14

# System: Serratia marcescens
# Experiment: Antibacterial activity against Serratia marcescens ATCC 13880 measured after 18 hrs by CLSI broth dilution method
# Assay type: functional
# Conditions: ATCC 13880, 18 h
# Outline: as §1
row,Structure (SMILES),MIC [µg/mL]
1,C[Si]1(C)OB(O)c2c(F)c(F)c(F)c(F)c21,> 400

# System: Bacillus subtilis
# Experiment: Antibacterial activity against Bacillus subtilis ATCC 6633 assessed as diameter of zone inhibition measured after 18 hrs by CLSI disc diffusion method
# Assay type: functional
# Conditions: not given
# Outline: as §3
row,Structure (SMILES),diameter of the inhibition zone (DIZ) [mm]
1,C[Si]1(C)OB(O)c2c(F)c(F)c(F)c(F)c21,20

# System: Staphylococcus aureus
# Experiment: Antibacterial activity against Staphylococcus aureus ATCC 6538P measured after 18 hrs by CLSI broth dilution method
# Assay type: functional
# Conditions: not given
# Outline: as §1
row,Structure (SMILES),MIC [µg/mL]
1,C[Si]1(C)OB(O)c2c(F)c(F)c(F)c(F)c21,25

# System: Candida albicans
# Experiment: Antifungal activity against Candida albicans ATCC 90028 assessed as diameter of zone inhibition incubated for 24 hrs by CLSI disc diffusion method
# Assay type: functional
# Conditions: not given
# Outline: as §2
row,Structure (SMILES),diameter of the inhibition zone (DIZ) [mm]
1,C[Si]1(C)OB(O)c2c(F)c(F)c(F)c(F)c21,15

# System: Acinetobacter baumannii
# Experiment: Antibacterial activity against Acinetobacter baumannii ATCC 19606 assessed as diameter of zone inhibition measured after 18 hrs by CLSI disc diffusion method
# Assay type: functional
# Conditions: not given
# Outline: as §3
row,Structure (SMILES),diameter of the inhibition zone (DIZ) [mm]
1,C[Si]1(C)OB(O)c2c(F)c(F)c(F)c(F)c21,12

# System: Enterococcus faecium
# Experiment: Antibacterial activity against Enterococcus faecium ATCC 6057 assessed as diameter of zone inhibition measured after 18 hrs by CLSI disc diffusion method
# Assay type: functional
# Conditions: not given
# Outline: as §3
row,Structure (SMILES),diameter of the inhibition zone (DIZ) [mm]
1,C[Si]1(C)OB(O)c2c(F)c(F)c(F)c(F)c21,11

# System: Serratia marcescens
# Conditions: ATCC 13880
row,Structure (SMILES),DIZ
1,C[Si]1(C)OB(O)c2c(F)c(F)c(F)c(F)c21,inactive

# System: Proteus mirabilis
# Experiment: Antibacterial activity against Proteus mirabilis ATCC 12453 assessed as fold reduction of MIC in presence of efflux pump inhibitor PAbetaN incubated for 18 hrs by broth microdilution method
# Assay type: functional
# Conditions: not given
# Outline: as §4
row,Structure (SMILES),fold change (FC)
1,C[Si]1(C)OB(O)c2c(F)c(F)c(F)c(F)c21,2

# System: Burkholderia cepacia
# Experiment: Antibacterial activity against Burkholderia cepacia ATCC 25416 assessed as diameter of zone inhibition measured after 18 hrs by CLSI disc diffusion method
# Assay type: functional
# Conditions: not given
# Outline: as §3
row,Structure (SMILES),diameter of the inhibition zone (DIZ)
1,C[Si]1(C)OB(O)c2c(F)c(F)c(F)c(F)c21,inactive

# System: Bordetella bronchiseptica
# Experiment: Antibacterial activity against Bordetella bronchiseptica ATCC 4617 measured after 18 hrs by CLSI broth dilution method
# Assay type: functional
# Conditions: ATCC 4617, 18 h
# Outline: as §1
row,Structure (SMILES),MIC [µg/mL]
1,C[Si]1(C)OB(O)c2c(F)c(F)c(F)c(F)c21,100

# Source: ChEMBL document CHEMBL4346672, “Antimicrobial and KPC/AmpC inhibitory activity of functionalized benzosiloxaboroles” (Eur J Med Chem, 2019)
